Test results taken from ChEMBL document CHEMBL1137629, “Antiproliferative effect of dihydroxyacetone on Trypanosoma brucei bloodstream forms: cell cycle progression, subcellular alterations, and cell death” (Antimicrob Agents Chemother, 2007).
Active and inactive are the calls of the source. The calls are words filed in the database; no cut-off is given here.

Columns and labels:
Trypanosoma brucei [1] = test: Effect on morphological changes in Trypanosoma brucei bloodstream form assessed as presence of one or two nucleus at 3 mM after 24 hrs by transmission electron microscopy; type: functional, organism-based
Procedure, shortened: (§1)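 Parasites exposed 24 h to 3 mM DHA. 10⁸ cells fixed 1 h at 4°C in 2% glutaraldehyde in 0.2 M sodium cacodylate with 0.12 M sucrose, held overnight in buffer, postfixed in 1.5% osmium tetroxide and stained with 0.5% uranyl acetate. Dehydrated in ethanol, cleared in propylene oxide, embedded in Agar 100. Sections stained with 5% uranyl acetate and 0.4% lead citrate for TEM. Rapamycin (5 μM) served as the autophagy positive control.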

Trypanosoma brucei [2] = test: Cell cycle arrest in Trypanosoma brucei bloodstream form assessed as accumulation at G2 phase at 2 mM after 24 hrs using propidium iodide staining by FACS analysis; type: functional
Procedure, shortened: (§2)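 T. brucei bloodstream forms (MITat 1.2, strain EATRO 427), axenic culture at 37°C, 5% CO₂. Treated 24 h. At least 5 × 10⁵ cells washed in PBS, lysed hypotonically 30 min at room temperature in 10 mM phosphate buffer pH 7.4 with 6 μM digitonin. Nuclei stained with propidium iodide (10 μg/ml final) and analysed by flow cytometry for G₁/S/G₂ distribution and degraded DNA.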

Trypanosoma brucei [3] = test: Effect on cell cycle of Trypanosoma brucei bloodstream form assessed as induction of necrosis at 4 mM after 24 hrs using propidium iodide staining by FACS analysis; type: functional
Procedure, shortened: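 Bloodstream forms exposed 24 h at 37°C, 5% CO₂. Cells at 2 × 10⁶/ml incubated 10 min with propidium iodide (5 μg/ml), and uptake read by flow cytometry as a measure of membrane integrity. Digitonin (6 μM) served as the necrosis positive control.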

Trypanosoma brucei [4] = test: Effect on morphological changes in Trypanosoma brucei bloodstream form assessed as presence of kinetoplast at 5 mM after 20 hrs by scanning electron microscopy; type: functional, organism-based
Procedure, shortened: (§3)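 Cells grown 20 h with 5 mM DHA. Fixed and stained as for TEM (glutaraldehyde, osmium tetroxide, uranyl acetate), then dehydrated through 50, 75, 95 and 100% ethanol. Critical-point dried and gold-palladium sputter-coated for scanning electron microscopy.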

Trypanosoma brucei [5] = test: Induction of apoptosis-like programmed cell death in Trypanosoma brucei bloodstream form assessed as phosphatidylserine exposure in outer leaflet of plasma membrane at 3 mM after 24 hrs by V-Fluos staining staining; type: functional
Procedure, shortened: (§4)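 After 24 h DHA exposure of axenic bloodstream-form T. brucei MITat 1.2 (EATRO 427; 37°C, 5% CO₂), cells were washed in HEPES buffer (10 mM, pH 7.4, 140 mM NaCl, 5 mM CaCl₂). They were then stained with annexin V-Fluos for 15 min at 4°C and analysed by flow cytometry.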

Trypanosoma brucei [6] = test: Effect on morphological changes in Trypanosoma brucei bloodstream form assessed as presence of kinetoplast after 24 hrs using DAPI staining by phase-contrast microscopy; type: functional, organism-based
Procedure, shortened: (§5)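 Bloodstream forms (MITat 1.2, EATRO 427) grown 24 h with or without DHA. Aliquots washed twice in PBS, resuspended, placed on slides and fixed with methanol. Stained 5 min with DAPI (0.1 μg/ml final), then washed. Phase-contrast and fluorescence images scored for nucleus/kinetoplast numbers (1N1K, 1N2K, 2N2K, 2N1K, abnormal). n = 4, Student's t test, SD.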

Trypanosoma brucei [7] = test: Trypanocidal activity against Trypanosoma brucei bloodstream form assessed as cell death at 1 mM after 40 mins by spectrophotometry; type: functional, organism-based
Trypanosoma brucei [8] = test: Induction of programmed cell death in Trypanosoma brucei bloodstream form assessed as death of total cell population at > 4 mM up to 24 hrs using propidium iodide staining by FACS analysis
Trypanosoma brucei [9] = test: Trypanocidal activity against Trypanosoma brucei bloodstream form at 5 mM up to 24 hrs by spectrophotometry; type: functional
Procedure, shortened: (§6)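 Proliferation measured in complete medium (33 mM glucose, 15% serum) with a range of DHA concentrations. Cell density followed over 24 h. Triplicate, SD.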

Trypanosoma brucei [10] = test: Effect on morphological changes in Trypanosoma brucei bloodstream form assessed as change in cell nucleus at 3 mM after 24 hrs by transmission electron microscopy; type: functional, organism-based; procedure, shortened: as §1
Trypanosoma brucei [11] = test: Effect on morphological changes in Trypanosoma brucei bloodstream form assessed as increase in cell size at 5 mM after 20 hrs by scanning electron microscopy; type: functional, organism-based; procedure, shortened: as §3
Trypanosoma brucei [12] = test: Effect on cell cycle of Trypanosoma brucei bloodstream form assessed as DNA content at 4 mM after 24 hrs using propidium iodide staining by FACS analysis; type: functional; procedure, shortened: as §2
Trypanosoma brucei [13] = test: Effect on morphological changes in Trypanosoma brucei bloodstream form assessed as increase in mitochondrion size at 3 mM after 24 hrs by transmission electron microscopy; type: functional, organism-based; procedure, shortened: as §1
Trypanosoma brucei [14] = test: Effect on cell cycle of Trypanosoma brucei bloodstream form assessed as DNA content at 3 mM after 24 hrs using propidium iodide staining by FACS analysis; type: functional; procedure, shortened: as §2
Trypanosoma brucei [15] = test: Effect on morphological changes in Trypanosoma brucei bloodstream form assessed as dilation of mitochondrial membrane at 3 mM after 24 hrs by transmission electron microscopy; type: functional, organism-based; procedure, shortened: as §1
Trypanosoma brucei [16] = test: Effect on morphological changes in Trypanosoma brucei bloodstream form assessed as presence of more than one flagellum after 24 hrs using DAPI staining by phase-contrast microscopy; type: functional, organism-based; procedure, shortened: as §5
Trypanosoma brucei [17] = test: Effect on cell cycle of Trypanosoma brucei bloodstream form assessed as induction of necrosis at 5 uM after 24 hrs using propidium iodide staining by FACS analysis; type: functional
Trypanosoma brucei [18] = test: Effect on cell cycle of Trypanosoma brucei bloodstream form assessed as DNA content at 5 uM after 24 hrs using propidium iodide staining by FACS analysis; type: functional; procedure, shortened: as §2
Trypanosoma brucei [19] = test: Effect on cell cycle of Trypanosoma brucei bloodstream form assessed as increase in cells with two nuclei and one kinetoplast at 1 to 3 mM using DAPI staining by phase-contrast microscopy; type: functional, organism-based; procedure, shortened: as §5
Trypanosoma brucei [20] = test: Effect on morphological changes in Trypanosoma brucei bloodstream form assessed as presence of myelin-like structures at 3 mM after 24 hrs by transmission electron microscopy; type: functional, organism-based; procedure, shortened: as §1
Trypanosoma brucei [21] = test: Trypanocidal activity against Trypanosoma brucei bloodstream form assessed as decrease in cell density after 24 hrs by spectrophotometry; type: functional, organism-based; procedure, shortened: as §6
Trypanosoma brucei [22] = test: Induction of apoptosis-like programmed cell death in Trypanosoma brucei bloodstream form assessed as phosphatidylserine exposure in outer leaflet of plasma membrane at 2 mM after 24 hrs by V-Fluos staining staining; type: functional; procedure, shortened: as §4
Trypanosoma brucei [23] = test: Trypanocidal activity against Trypanosoma brucei bloodstream form at 4 mM up to 24 hrs by spectrophotometry; type: functional; procedure, shortened: as §6
Trypanosoma brucei [24] = test: Effect on morphological changes in Trypanosoma brucei bloodstream form assessed as presence of glycosomes at 3 mM after 24 hrs by transmission electron microscopy; type: functional, organism-based; procedure, shortened: as §1
Trypanosoma brucei [25] = test: Effect on morphological changes in Trypanosoma brucei bloodstream form assessed as increase in cisternal and vesicular structures within cytosol at 3 mM after 24 hrs by transmission electron microscopy; type: functional, organism-based; procedure, shortened: as §1
Trypanosoma brucei [26] = test: Induction of apoptosis-like programmed cell death in Trypanosoma brucei bloodstream form assessed as loss of mitochondrial-membrane potential at 5 uM after 24 hrs by TMRE staining; type: functional
Trypanosoma brucei [27] = test: Induction of apoptosis-like programmed cell death in Trypanosoma brucei bloodstream form assessed as increase in intracellular reactive oxygen species production at 1 mM after 24 hrs by FACS analysis; type: functional
Procedure, shortened: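 Bloodstream-form T. brucei MITat 1.2 (VSG 221, strain EATRO 427) were grown axenically at 37°C, 5% CO₂ and exposed to DHA for 24 h. Control and treated cells were then loaded with 10 μM dichlorofluorescein diacetate for 1 h at 37°C. Intracellular fluorescence intensity was read by flow cytometry.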

O=C(CO)CO [DIHYDROXYACETONE]
Activity (Trypanosoma brucei [1]): Active
Activity (Trypanosoma brucei [2]): 50%
Activity (Trypanosoma brucei [3]): 12.9%
Activity (Trypanosoma brucei [4]): inactive
Activity (Trypanosoma brucei [5]): 11.9%
Activity (Trypanosoma brucei [6]): Dose-dependent effect
Activity (Trypanosoma brucei [7]): Active
Activity (Trypanosoma brucei [8]): Active
Activity (Trypanosoma brucei [9]): 100%
Activity (Trypanosoma brucei [10]): inactive
Activity (Trypanosoma brucei [11]): inactive
Activity (Trypanosoma brucei [12]): 9.7%
Activity (Trypanosoma brucei [13]): Active
Activity (Trypanosoma brucei [14]): 8%
Activity (Trypanosoma brucei [15]): Active
Activity (Trypanosoma brucei [16]): Dose-dependent effect
Activity (Trypanosoma brucei [17]): 4.5%
Activity (Trypanosoma brucei [18]): 47%
Activity (Trypanosoma brucei [19]): Active
Activity (Trypanosoma brucei [20]): Active
Activity (Trypanosoma brucei [21]): Dose-dependent effect
Activity (Trypanosoma brucei [22]): 10.1%
Activity (Trypanosoma brucei [23]): 100%
Activity (Trypanosoma brucei [24]): Active
Activity (Trypanosoma brucei [25]): Active
Activity (Trypanosoma brucei [26]): 31.4%
Activity (Trypanosoma brucei [27]): 5.9%
